{"source": "paper PMC9514064", "about": "(Protein Science : A Publication of the Protein Society, 2022)", "key": {"Bha TRAP12 [1]": {"biological_target": "T1, Bha TRAP12 (Halalkalibacterium halodurans, UniProt Q9KCC6)", "T1 sequence (Q9KCC6 1-76)": "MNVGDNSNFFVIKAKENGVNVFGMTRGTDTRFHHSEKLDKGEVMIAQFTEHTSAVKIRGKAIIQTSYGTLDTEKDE", "test": "Isothermal titration calorimetry, Trp into TRAP", "type": "binding, B. halodurans", "settings": "ITC 25°C, two-sites model", "summary_of_the_method": "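Tag-free protein (C-terminal ENLYFQ left after TEV cleavage), expressed in E. coli BL21(DE3), made Trp-free by Gdn-HCl denaturation, RP-HPLC, refolding and SEC, then dialysed into buffer A (100 mM NaCl, 50 mM NaPO₄, pH 8.0). 293 μM Trp (in dialysate) titrated into 23 μM protomers, 25°C, 307 rpm. Integrated heats fit to a two-sites model; oligomer concentration corrected via fitted n; 200-sample bootstrap confidence intervals.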"}, "Bha TRAP12 [2]": {"biological_target": "T1, Bha TRAP12", "type": "binding, B. halodurans", "summary_of_the_method": "(§1)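 Apo protein dialysed into 400 mM ammonium acetate, adjusted to pH 8 with NH₄OH. Samples of 6.0–7.4 μM protein with 0–140 μM Trp were prepared fresh in parallel. Native MS on an Orbitrap UHMR at ~25°C, each point in triplicate with different emitters. Abundances of the 0–12-bound states came from peak areas, with protein concentration corrected by a quadratic independent-sites fit. A 12-site NN model was fit globally by Powell minimisation; uncertainties are SD of three repeats.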"}, "Bst TRAP12 ∆71": {"biological_target": "T2, Bst TRAP12 ∆71 (Geobacillus stearothermophilus, UniProt Q9X6J6)", "T2 sequence (Q9X6J6 1-69 limits assumed)": "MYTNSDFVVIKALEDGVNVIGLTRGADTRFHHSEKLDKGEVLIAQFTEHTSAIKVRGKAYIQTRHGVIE", "type": "binding, B. stearothermophilus", "summary_of_the_method": "as §1"}, "Bst TRAP11": {"biological_target": "T3, Bst TRAP11 (Geobacillus stearothermophilus, UniProt Q9X6J6)", "T3 sequence (Q9X6J6 1-74)": "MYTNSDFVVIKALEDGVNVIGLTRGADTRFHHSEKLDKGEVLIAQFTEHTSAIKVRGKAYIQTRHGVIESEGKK", "type": "binding, B. stearothermophilus", "summary_of_the_method": "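Apo 11-mer protein dialysed into 400 mM ammonium acetate. Samples of 6.0–7.4 μM protein with 0–140 μM Trp (serial dilutions) were prepared fresh in parallel. Native MS on an Orbitrap UHMR at ~25°C. Relative abundances of Trp-bound states came from integrated peak areas, with binding-site concentration corrected by a quadratic independent-sites fit. Populations were fit globally to a nearest-neighbour model (ΔG₀, ΔGα) by Powell minimisation.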"}, "[3]": {"settings": "1/(αK 0), NN model, dissociation constant for sites with one bound neighbor, ~25°C"}, "[4]": {"settings": "1/K 0, NN model, dissociation constant for isolated sites, ~25°C"}, "[5]": {"settings": "NN model, sites with 1 occupied neighbor, ~25°C"}, "[6]": {"settings": "NN model, sites with no occupied neighbors, room temperature ~25°C, 400 mM ammonium acetate"}}, "note": "Values joined by “and” are separate entries in the source; they are usually repeats but may differ in a detail not shown here. Equal entries are not always repeated. Where two headings read alike, the source gives them in different places.", "data": [{"smiles": "N[C@@H](Cc1c[nH]c2ccccc12)C(=O)O", "note": "[Trp, tryptophan]", "values": [{"measurement": "n (fitted binding sites), Site 1", "setting": "Bha TRAP12 [1]; buffer A", "value": "≈ 1"}, {"measurement": "n (fitted binding sites), Site 2", "setting": "Bha TRAP12 [1]; buffer A", "value": "~ 11"}, {"measurement": "Kd", "setting": "Bha TRAP12 [1]; Kd,1 (Site 1), first Trp", "value": "1.8 ± 0.3", "unit": "µM"}, {"measurement": "Kd", "setting": "Bha TRAP12 [2]; [3]", "value": "2.8 ± 0.8", "unit": "µM"}, {"measurement": "Kd", "setting": "Bha TRAP12 [2]; [4]", "value": "720 ± 140", "unit": "µM"}, {"measurement": "Cooperativity factor α", "setting": "Bha TRAP12 [2]; NN model, K N1/K 0, fold increase in affinity with one occupied neighbor", "value": "256 and 256 ± 87"}, {"measurement": "ΔG 0 + ΔG α", "setting": "Bha TRAP12 [2]; [5]", "value": "-7.6 ± 0.2", "unit": "kcal/mol"}, {"measurement": "ΔG 0", "setting": "Bha TRAP12 [2]; [6]", "value": "-4.3 ± 0.1", "unit": "kcal/mol"}, {"measurement": "Kd", "setting": "Bst TRAP12 ∆71; [3]", "value": "7.8 ± 1.2", "unit": "µM"}, {"measurement": "Kd", "setting": "Bst TRAP12 ∆71; [4]", "value": "217 ± 13", "unit": "µM"}, {"measurement": "Cooperativity factor α", "setting": "Bst TRAP12 ∆71; NN model, K N1/K 0", "value": "28 and 28 ± 5"}, {"measurement": "ΔG 0 + ΔG α", "setting": "Bst TRAP12 ∆71; [5]", "value": "-7.0 ± 0.1", "unit": "kcal/mol"}, {"measurement": "ΔG 0", "setting": "Bst TRAP12 ∆71; [6]", "value": "-5.00 ± 0.03", "unit": "kcal/mol"}, {"measurement": "Kd", "setting": "Bst TRAP11; [3]", "value": "4.4 ± 1.9", "unit": "µM"}, {"measurement": "Kd", "setting": "Bst TRAP11; [4]", "value": "36 ± 12", "unit": "µM"}, {"measurement": "Cooperativity factor α", "setting": "Bst TRAP11; NN model, K N1/K 0", "value": "8 and 8 ± 5"}, {"measurement": "coupling energy ΔG α", "setting": "Bst TRAP11; NN model, between adjacent sites", "value": "−1.2 ± 0.3 kcal mol^−1 interaction^−1"}, {"measurement": "ΔG 0 + ΔG α", "setting": "Bst TRAP11; [5]", "value": "-7.3 ± 0.3", "unit": "kcal/mol"}, {"measurement": "ΔG 0", "setting": "Bst TRAP11; [6]", "value": "-6.1 ± 0.2", "unit": "kcal/mol"}]}]}
